The values that follow come from ChEMBL document CHEMBL3588772, “Synthesis, anti-mycobacterial activity and DNA sequence-selectivity of a library of biaryl-motifs containing polyamides” (Bioorg Med Chem, 2015).

SMILES strings stand for the structures. Values after ≈ are worked out from the molar mass of the structure shown.

The test system of the assay is Mycobacterium tuberculosis. In words: Antimycobacterial activity against Mycobacterium bovis BCG after 7 days. Format: functional. The note with it: variant bovis BCG, 168 h. In short, it runs like this: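 HT-SPOTi agar growth inhibition in 96-well format. Serially diluted DMSO solutions were mixed into Middlebrook 7H10 agar (kept at 55 °C) with 0.05% glycerol and 10% OADC. Controls were DMSO-only wells and isoniazid. Each well received 2×10³ CFU of culture (pre-grown rolling at 2 rpm or standing, 37 °C). Plates ran 7 days at 37 °C. MIC = lowest concentration with no visible growth.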
In general, MIC refers to the least concentration at which growth counts as inhibited. Low values mean greater potency, high ones weaker potency. `CC(=O)Nc1ccc(-c2csc(C(=O)Nc3cc(C(=O)Nc4cc(C(=O)NCCCN(C)C)n(C)c4)n(C)c3)c2)cc1` displayed an MIC of 125 µg/mL (≈ 212 µM).
`CC(=O)Nc1ccc(-c2ccc(C(=O)Nc3cc(C(=O)Nc4cc(C(=O)NCCCN(C)C)n(C)c4)n(C)c3)o2)cc1`: the minimum inhibitory concentration (MIC) worked out at 125 µg/mL (≈ 218 µM).
Under `CC(=O)Nc1cccc(-c2ccc(C(=O)Nc3cc(C(=O)Nc4cc(C(=O)NCCCN(C)C)n(C)c4)n(C)c3)o2)c1` stands 125 µg/mL (≈ 218 µM); under `CC(=O)Nc1ccc(-c2cc(C(=O)Nc3cc(C(=O)Nc4cc(C(=O)NCCCN(C)C)n(C)c4)n(C)c3)n(C)c2)cc1`, 125 µg/mL (≈ 213 µM); under `Cc1nc(-c2ccsc2)sc1C(=O)Nc1cc(C(=O)Nc2cc(C(=O)NCCCN(C)C)n(C)c2)n(C)c1`, 125 µg/mL (≈ 226 µM).
Compound `Cc1nc(-c2cnn(C)c2)sc1C(=O)Nc1cc(C(=O)Nc2cc(C(=O)NCCCN(C)C)n(C)c2)n(C)c1` returned an MIC of 62.5 µg/mL (≈ 113 µM).
The compound `NNC(=O)c1ccncc1` [ISONIAZID] returned an MIC of 0.05 µg/mL (≈ 0.365 µM).
Under `CO[C@H]1/C=C/O[C@@]2(C)Oc3c(C)c(O)c4c(O)c(c(/C=N/N5CCN(C)CC5)c(O)c4c3C2=O)NC(=O)/C(C)=C\C=C\[C@H](C)[C@H](O)[C@@H](C)[C@@H](O)[C@@H](C)[C@H](OC(C)=O)[C@@H]1C` [RIFAMPIN] stands 0.05 µg/mL (≈ 0.0608 µM); under `Cn1cc(NC(=O)c2cc(NC(=O)c3cc(NC=O)cn3C)cn2C)cc1C(=O)NCCC(=N)N` [STALLIMYCIN], 1.95 µg/mL (≈ 4.05 µM).
